These results are taken from ChEMBL document CHEMBL4017549, “Structural Basis of Inhibition of ERα-Coactivator Interaction by High-Affinity N-Terminus Isoaspartic Acid Tethered Helical Peptides” (J Med Chem, 2017).

Calls of active or inactive are those of the source. The calls are words filed in the database; no cut-off is given here. Peptide text beside a SMILES is read from it. * marks the point of attachment. FITC = O=C1OC2(c3ccc(O)cc3Oc3cc(O)ccc32)c2ccc(NC(=S)*)cc21; βAla = NCCC(=O)O

Data set [1] deals with T1, Estrogen receptor (Homo sapiens, UniProt P03372).
T1 sequence (P03372 whole entry): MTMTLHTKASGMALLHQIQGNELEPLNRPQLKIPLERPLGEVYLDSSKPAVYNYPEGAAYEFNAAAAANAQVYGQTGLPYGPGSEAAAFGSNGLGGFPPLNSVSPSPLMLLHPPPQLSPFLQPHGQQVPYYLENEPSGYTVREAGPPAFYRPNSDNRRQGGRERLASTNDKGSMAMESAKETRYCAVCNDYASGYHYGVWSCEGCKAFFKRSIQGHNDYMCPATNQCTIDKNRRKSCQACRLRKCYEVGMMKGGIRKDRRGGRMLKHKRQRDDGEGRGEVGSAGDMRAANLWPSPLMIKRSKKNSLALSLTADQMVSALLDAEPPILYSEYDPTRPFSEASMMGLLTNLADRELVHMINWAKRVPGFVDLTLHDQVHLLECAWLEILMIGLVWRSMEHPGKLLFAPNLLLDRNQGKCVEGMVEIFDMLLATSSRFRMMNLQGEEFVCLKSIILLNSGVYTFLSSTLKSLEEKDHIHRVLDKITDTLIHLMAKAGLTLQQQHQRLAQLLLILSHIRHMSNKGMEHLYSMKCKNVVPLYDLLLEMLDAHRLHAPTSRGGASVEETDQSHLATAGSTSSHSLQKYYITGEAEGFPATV
As to the kind of experiment: Binding affinity to recombinant human GFP-fused ERalpha LBD (301 to 553 residues) expressed in Escherichia coli BL21(DE3) after 40 mins in presence of 17beta-estradiol by fluorescence polarization assay. Background: Fluorescence polarisation rises when a labelled molecule tumbles more slowly, as on binding a larger partner.

In data set [2] the target is Estrogen receptor beta (Homo sapiens, UniProt Q92731). As to the kind of experiment: Binding affinity to recombinant human GFP-fused ERbeta LBD (259 to 498 residues) expressed in Escherichia coli BL21(DE3) after 40 mins in presence of 17beta-estradiol by fluorescence polarization assay. Summed up: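 FITC-labelled peptide at 10 nM final, titrated with increasing purified LBD (ERβ LBD carrying C334S, C369S, C481S) in 20 mM Tris-HCl pH 8.0, 150 mM NaCl, 5% glycerol, 1 mM TCEP with 10 μM 17β-estradiol. Incubated 40 min in the dark, polarization read at 298 K (ex 480/em 535 nm). KD from nonlinear regression of polarization versus protein concentration.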

Data set [3] addresses T2, Progesterone receptor (Homo sapiens, UniProt P06401).
T2 sequence (P06401 whole entry): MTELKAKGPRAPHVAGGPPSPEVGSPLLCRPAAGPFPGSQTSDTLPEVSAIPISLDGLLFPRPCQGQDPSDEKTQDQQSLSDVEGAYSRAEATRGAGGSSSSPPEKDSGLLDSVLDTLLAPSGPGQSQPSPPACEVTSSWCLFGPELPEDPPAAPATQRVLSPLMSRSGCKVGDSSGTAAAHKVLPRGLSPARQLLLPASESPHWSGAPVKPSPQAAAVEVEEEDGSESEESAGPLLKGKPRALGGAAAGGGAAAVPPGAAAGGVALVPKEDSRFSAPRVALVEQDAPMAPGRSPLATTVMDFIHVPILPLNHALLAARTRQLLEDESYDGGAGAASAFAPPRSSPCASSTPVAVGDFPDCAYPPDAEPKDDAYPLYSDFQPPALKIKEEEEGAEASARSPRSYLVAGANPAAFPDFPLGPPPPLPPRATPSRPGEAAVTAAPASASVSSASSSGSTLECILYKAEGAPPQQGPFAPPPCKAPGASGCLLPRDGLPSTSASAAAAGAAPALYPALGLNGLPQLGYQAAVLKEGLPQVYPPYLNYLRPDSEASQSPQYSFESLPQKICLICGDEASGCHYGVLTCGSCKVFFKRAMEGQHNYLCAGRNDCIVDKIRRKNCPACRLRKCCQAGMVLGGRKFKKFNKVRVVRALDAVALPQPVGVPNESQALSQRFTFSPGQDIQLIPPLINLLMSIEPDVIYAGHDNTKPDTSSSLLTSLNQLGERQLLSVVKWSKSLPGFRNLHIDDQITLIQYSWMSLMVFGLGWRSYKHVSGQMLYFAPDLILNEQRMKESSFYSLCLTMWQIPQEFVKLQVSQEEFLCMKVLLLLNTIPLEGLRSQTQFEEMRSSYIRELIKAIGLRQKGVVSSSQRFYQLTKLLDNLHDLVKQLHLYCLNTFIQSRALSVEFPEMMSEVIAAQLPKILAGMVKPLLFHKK
As to the kind of experiment: Binding affinity to recombinant human GST-tagged PGR LBD (678 to 933 residues) expressed in Escherichia coli BL21 star(DE3) after 40 mins in presence of progesterone by fluorescence polarization assay. Summed up:
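FITC-labelled peptide at 10 nM final with increasing GST-PgR LBD in 20 mM Tris-HCl pH 8.0, 150 mM NaCl, 5% glycerol, 1 mM TCEP plus 10 μM progesterone. 40 min dark incubation, polarization at 298 K (ex 480/em 535 nm). KD by nonlinear regression against protein concentration.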

The target in data set [4] is T3, Vitamin D3 receptor (Homo sapiens, UniProt P11473).
T3 sequence (P11473 whole entry): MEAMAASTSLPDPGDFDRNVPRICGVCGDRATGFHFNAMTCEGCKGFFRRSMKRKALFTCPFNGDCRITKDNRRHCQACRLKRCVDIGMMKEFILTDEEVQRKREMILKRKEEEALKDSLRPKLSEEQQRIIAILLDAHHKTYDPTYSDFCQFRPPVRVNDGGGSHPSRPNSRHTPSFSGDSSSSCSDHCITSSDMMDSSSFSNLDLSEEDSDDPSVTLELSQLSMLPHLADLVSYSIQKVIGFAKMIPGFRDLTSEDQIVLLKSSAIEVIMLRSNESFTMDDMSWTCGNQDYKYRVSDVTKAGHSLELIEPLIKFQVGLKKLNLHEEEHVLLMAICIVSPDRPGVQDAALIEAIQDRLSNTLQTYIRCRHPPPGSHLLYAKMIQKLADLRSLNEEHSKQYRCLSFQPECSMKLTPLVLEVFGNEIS
As to the kind of experiment: Binding affinity to recombinant human GST-tagged VDR LBD (156 to 453 residues) expressed in Echerichia coli BL21 star (DE3) after 40 mins in presence of vitamin D3 by fluorescence polarization assay. The method in brief:
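GST-VDR LBD titrated into 10 nM final FITC-labelled peptide in 20 mM Tris-HCl pH 8.0, 150 mM NaCl, 5% glycerol, 1 mM TCEP containing 10 μM vitamin D3. 40 min dark incubation, polarization at 298 K (ex 480/em 535 nm). KD by nonlinear regression.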

The species named for data set [5] is Homo sapiens. As to the kind of experiment: Selectivity ratio of Kd for recombinant human ERbeta LBD (259 to 498 residues) to Kd for recombinant human ERalpha LBD (301 to 553 residues). Summed up:
(§1)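 Ratio of KD values, each from fluorescence polarization of 10 nM FITC-peptide titrated with the respective LBD after 40 min in the dark at 298 K, with the matching ligand in buffer (10 μM 17β-estradiol, progesterone or vitamin D3).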

For data set [6], the species on record is Homo sapiens. Briefly: Selectivity ratio of Kd for recombinant human GST-tagged PGR LBD ([…] residues) to Kd for recombinant human ERalpha LBD (301 to 553 residues). Summed up: as §1
For data set [7], the species on record is Homo sapiens. As to the kind of experiment: Selectivity ratio of Kd for recombinant human GST-tagged VDR LBD (156 to 453 residues) to Kd for recombinant human ERalpha LBD (301 to 553 residues). The method in brief: as §1
A short description of data set [8]: Drug uptake in human MCF7 cells assessed per million cells at 5 uM after 3 hrs by FACS analysis. It counts as ADME, cell-based. The settings on record: mcf7, 3 h. Summed up:
(§2)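 Adherent cells seeded overnight, then exposed to 5 μM FITC-labelled peptide or DMSO in FBS-free medium, 3 h, 37 °C. After PBS washes (three), about 10000 cells per sample analysed by flow cytometry; mean cellular fluorescence intensity calculated. More than two independent experiments, SEM.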
In general terms: In flow cytometry, cells or beads pass a laser one at a time.

A short description of data set [9]: Drug uptake in human U2OS cells assessed per million cells at 5 uM after 3 hrs by FACS analysis. It counts as ADME, cell-based. Summed up:
as §2

Data set [10] has as its target T4, Estrogen receptor (Homo sapiens) (UniProt P03372).
T4 sequence (whole entry): T1 sequence (P03372 whole entry)
As to the kind of experiment: Binding affinity to recombinant human GFP-fused ERalpha LBD (301 to 553 residues) expressed in Escherichia coli BL21(DE3) in presence of ERalpha inhibitor 4-hydroxytamoxifen by ITC. The method in brief: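 ITC at 25 °C. 50 μM peptide injected in 2 μL steps into 5 μM ERα LBD in 50 mM Tris pH 8.0, 150 mM NaCl, 1 mM TCEP containing 0.1 mM 4-hydroxytamoxifen instead of estradiol. Isotherm fitted.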
(In general: Isothermal titration calorimetry measures the heat released or taken up as one component is titrated into another.)

Data set [11] deals with T4, Estrogen receptor (Homo sapiens). As to the kind of experiment: Binding affinity to recombinant human GFP-fused ERalpha LBD (301 to 553 residues) expressed in Escherichia coli BL21(DE3) in presence of 17beta-estradiol by ITC. Summed up:
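ITC at 25 °C. 2 μL injections of 50 μM peptide into 5 μM ERα LBD in 50 mM Tris pH 8.0, 150 mM NaCl, 1 mM TCEP, 0.1 mM 17β-estradiol. Binding isotherm fitted for affinity.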

Data set [12] in a line: Drug uptake in human MCF7 cells at 5 uM after 3 hrs in presence of 10 nM E2 by DAPI-staining based confocal laser scanning microscopic analysis. Particulars: mcf7, 3 h.

Estrogen receptor beta, sequence (Q92731 whole entry, the tested form may be a part): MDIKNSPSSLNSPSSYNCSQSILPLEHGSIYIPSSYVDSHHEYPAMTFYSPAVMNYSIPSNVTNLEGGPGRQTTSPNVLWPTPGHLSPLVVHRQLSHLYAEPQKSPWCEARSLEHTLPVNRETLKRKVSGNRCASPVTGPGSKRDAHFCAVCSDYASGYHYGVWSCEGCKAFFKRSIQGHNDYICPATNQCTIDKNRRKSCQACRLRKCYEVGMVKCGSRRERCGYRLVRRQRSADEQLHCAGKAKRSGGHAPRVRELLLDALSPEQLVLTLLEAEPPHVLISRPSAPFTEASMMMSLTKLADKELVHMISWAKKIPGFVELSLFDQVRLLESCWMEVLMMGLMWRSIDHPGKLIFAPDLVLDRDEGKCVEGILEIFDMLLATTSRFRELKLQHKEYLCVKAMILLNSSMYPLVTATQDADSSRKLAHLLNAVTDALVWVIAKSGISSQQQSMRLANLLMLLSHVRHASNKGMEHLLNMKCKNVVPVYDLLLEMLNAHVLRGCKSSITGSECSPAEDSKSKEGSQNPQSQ

As for `CC[C@H](C)[C@H](NC(=O)[C@H](CCCCN)NC(=O)[C@H](Cc1cnc[nH]1)NC(=O)CCNC(=S)Nc1ccc2c(c1)C(=O)OC21c2ccc(O)cc2Oc2cc(O)ccc21)C(=O)N[C@@H](CC(C)C)C(=O)N[C@@H](Cc1cnc[nH]1)C(=O)N[C@@H](CCCNC(=N)N)C(=O)N[C@@H](CC(C)C)C(=O)N[C@@H](CC(C)C)C(=O)N[C@@H](CCC(N)=O)C(N)=O` ({FITC-βAla}-HKILHRLLQ-NH2), the Kd in [1] was found to be 0.118 µM; in [2], 0.213 µM; in [3] it was 0.082 µM; in data set [4], 0.142 µM. For the same compound, the Selectivity ratio in [5] came out at 1.8; in [6], 0.7; in [7], 1.2. In addition, the Drug uptake entry is on record as “Active” in data set [8], “Active” in data set [9] and “Not Active” in data set [12]. In addition, the outcome in [10] was inactive. The result in data set [11] was Active.

Usually Kd stands for the constant that tells how readily two partners part at equilibrium.
